6 molecules from ChEMBL document CHEMBL1134263, “Syntheses and evaluation of quinoline derivatives as novel retinoic acid receptor alpha antagonists” (Bioorg Med Chem Lett, 2001) can be followed below.

Where only a bound is given, the exact number is not on record here.

The target in assay [1] is T1, Retinoic acid receptor beta (Homo sapiens) (UniProt P10826).
T1 sequence (whole entry): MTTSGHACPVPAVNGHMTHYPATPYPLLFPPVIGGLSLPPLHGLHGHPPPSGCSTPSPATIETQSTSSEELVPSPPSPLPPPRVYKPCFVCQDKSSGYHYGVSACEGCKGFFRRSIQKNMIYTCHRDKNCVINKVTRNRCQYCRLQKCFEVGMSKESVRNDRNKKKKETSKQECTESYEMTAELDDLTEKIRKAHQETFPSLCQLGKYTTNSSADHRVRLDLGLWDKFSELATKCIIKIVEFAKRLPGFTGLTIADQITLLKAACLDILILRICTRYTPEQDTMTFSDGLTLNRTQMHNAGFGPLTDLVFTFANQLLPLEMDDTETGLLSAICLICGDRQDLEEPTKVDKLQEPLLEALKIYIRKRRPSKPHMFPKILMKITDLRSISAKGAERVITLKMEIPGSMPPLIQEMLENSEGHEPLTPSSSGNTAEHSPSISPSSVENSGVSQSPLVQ
Briefly: Retinoid activity at Retinoic acid receptor beta was evaluated relative to that of All-trans retinoic acids(Mean of ATRA EC50 = 1.02 nM). In outline: (§1)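 Gene transcription was induced in a co-transfection transactivation assay at each RAR subtype. Full dose-response curves started from 0.1 nM. EC30 is the concentration giving 30% of the maximal observed response. The reported value is the mean of EC30/ATRA EC30. Activity was taken as not detectable when EC30 > 3000 nM.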

Assay [2] concerns HL-60. The assay can be described thus: Agonistic activity was evaluated by HL-60 cell differentiation activity. It is filed as functional, Homo sapiens. In outline:
(§2)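 HL-60 cell differentiation was read out as CD11b expression, used as the differentiation marker.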

The target of assay [3] is T2, Retinoic acid receptor gamma (Homo sapiens) (UniProt P13631).
T2 sequence (whole entry): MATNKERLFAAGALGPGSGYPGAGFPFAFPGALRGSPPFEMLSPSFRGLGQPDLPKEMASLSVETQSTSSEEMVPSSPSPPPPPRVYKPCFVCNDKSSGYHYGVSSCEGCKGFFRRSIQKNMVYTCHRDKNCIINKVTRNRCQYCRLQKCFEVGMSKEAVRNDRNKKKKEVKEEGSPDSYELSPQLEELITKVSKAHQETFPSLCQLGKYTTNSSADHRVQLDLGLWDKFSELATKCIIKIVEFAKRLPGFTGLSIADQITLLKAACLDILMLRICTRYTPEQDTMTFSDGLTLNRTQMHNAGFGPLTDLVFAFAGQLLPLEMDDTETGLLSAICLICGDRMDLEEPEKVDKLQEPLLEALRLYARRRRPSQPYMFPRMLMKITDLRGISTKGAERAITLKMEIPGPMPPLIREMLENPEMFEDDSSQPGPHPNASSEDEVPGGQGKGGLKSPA
The assay can be described thus: Retinoid activity at Retinoic acid receptor gamma was evaluated relative to that of All-trans retinoic acids(Mean of ATRA EC50 = 0.26 nM). In outline: as §1

Assay [4] has as its target T2, Retinoic acid receptor gamma (Homo sapiens). The assay can be described thus: In vitro binding affinity towards Retinoic acid receptor gamma evaluated relative to that of All-trans retinoic acids(Mean of ATRA IC50 = 0.42 nM).
The target in assay [5] is T3, Retinoic acid receptor alpha (Homo sapiens) (UniProt P10276).
T3 sequence (whole entry): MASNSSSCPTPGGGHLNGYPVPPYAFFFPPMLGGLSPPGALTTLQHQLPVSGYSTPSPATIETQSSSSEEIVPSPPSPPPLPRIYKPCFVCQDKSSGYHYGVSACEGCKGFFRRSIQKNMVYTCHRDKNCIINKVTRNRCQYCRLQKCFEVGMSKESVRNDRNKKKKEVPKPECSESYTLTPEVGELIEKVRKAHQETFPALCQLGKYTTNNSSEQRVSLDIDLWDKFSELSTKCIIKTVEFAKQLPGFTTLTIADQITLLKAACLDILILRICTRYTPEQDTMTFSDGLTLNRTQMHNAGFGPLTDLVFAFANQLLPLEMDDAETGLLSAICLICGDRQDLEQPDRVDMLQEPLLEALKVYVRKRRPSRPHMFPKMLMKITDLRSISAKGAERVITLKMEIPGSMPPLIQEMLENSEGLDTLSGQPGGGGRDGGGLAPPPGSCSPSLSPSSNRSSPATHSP
Briefly: In vitro binding affinity towards Retinoic acid receptor alpha evaluated relative to that of All-trans retinoic acids(Mean of ATRA IC50 = 0.66 nM).

For assay [6], the target named is T1, Retinoic acid receptor beta (Homo sapiens). The assay can be described thus: In vitro binding affinity towards Retinoic acid receptor beta evaluated relative to that of All-trans retinoic acids(Mean of ATRA IC50 = 0.52 nM).
For assay [7], the target named is T3, Retinoic acid receptor alpha (Homo sapiens). Briefly: Retinoid activity at Retinoic acid receptor alpha was evaluated relative to that of All-trans retinoic acids(Mean of ATRA EC50 = 1.06 nM). In outline:
as §1

For assay [8], the system named is HL-60. The assay can be described thus: Antagonistic activity was evaluated in terms of inhibition of HL-60 cell differentiation activity by ATRA (10 nM). Format: functional, cell-based. The conditions noted are these: Homo sapiens. The method in brief:
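HL-60 cells were induced to differentiate with ATRA (10 nM). Antagonism was scored as inhibition of that differentiation, read out as CD11b expression.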

The test system of assay [9] is HL-60. Briefly: Agonistic activity was evaluated by HL-60 cell differentiation activity; Not detectable. It is filed as functional, Homo sapiens. In outline: as §2
The target of assay [10] is T3, Retinoic acid receptor alpha (Homo sapiens). The assay can be described thus: Retinoid activity at Retinoic acid receptor alpha was evaluated relative to that of All-trans retinoic acids(Mean of ATRA EC50 = 1.06 nM); Not detectable. The method in brief:
as §1

In assay [11] the target is T2, Retinoic acid receptor gamma (Homo sapiens). The assay can be described thus: In vitro binding affinity towards Retinoic acid receptor gamma evaluated relative to that of All-trans retinoic acids(Mean of ATRA IC50 = 0.42 nM); Not detectable.
The target of assay [12] is T4, Retinoic acid receptor alpha (Homo sapiens, UniProt P10276).
T4 sequence (P10276 whole entry): T3 sequence (whole entry)
The assay can be described thus: Antagonistic activity was evaluated in terms of inhibition of Retinoic acid receptor alpha transactivation by ATRA (50 nM). Format: functional.

Assay [13] concerns the target T5, Retinoic acid receptor gamma (Homo sapiens, UniProt P13631).
T5 sequence (P13631 whole entry): T2 sequence (whole entry)
Briefly: Antagonistic activity was evaluated in terms of inhibition of Retinoic acid receptor gamma transactivation by ATRA (50 nM); Not detectable. It is filed as functional.

For assay [14], the target named is T6, Retinoic acid receptor beta (Homo sapiens, UniProt P10826).
T6 sequence (P10826 whole entry): T1 sequence (whole entry)
Briefly: Antagonistic activity was evaluated in terms of inhibition of Retinoic acid receptor beta transactivation by ATRA (50 nM); Not detectable. Format: functional.

Turning to `CC(C)c1cccc2c(Cl)cc(-c3ccc(-c4ccc(C(=O)O)cc4)[nH]3)nc12`, the Relative EC30 was found to be 17 in assay [1], 1160 in assay [3] and 1.9 in assay [7]. In [2], this molecule displayed an ED30 of 100 nM. Besides, the figures for the Relative IC50 in assay [4], in assay [5] and in assay [6] were 251, 1.3 and 79, respectively.
Usually IC50 stands for the concentration that inhibits the measured activity by half. Higher therefore signals weaker potency in that assay. With `CCc1cc(-c2ccc(-c3ccc(C(=O)O)cc3)[nH]2)nc2c(C(C)C)cccc12`, the IC50 in [8] was 17 nM. The Relative EC30 was 22 in [1], 180 in assay [3] and 2.5 in assay [7]. Moreover, the ED30 in [9] is recorded as >10000 nM. The Relative IC50 in [4] was 22; in assay [5] it was 0.7; in assay [6], 32.
Take `Cc1cc(-c2ccc(-c3ccc(C(=O)O)cc3)[nH]2)nc2c(C(C)C)cccc12`: the Relative EC30 is 16 in [1], 903 in assay [3] and 2.8 in assay [7]. In assay [2], this molecule displayed an ED30 of 100 nM. The Relative IC50 turned out to be 141 in assay [4], 1.7 in assay [5] and 71 in assay [6].
As to `COc1cc(-c2ccc(-c3ccc(C(=O)O)cc3)[nH]2)nc2c(C(C)C)cccc12`, the Relative EC30 in [10] is > 3000; in assay [1], 38; in assay [3] it was 4460. The IC50 in assay [8] amounted to 1.6 nM. In addition, the ED30 in assay [9] is given as >10000 nM. For the same molecule, the Relative IC50 stood at 834 in [4], 0.8 in assay [5] and 475 in assay [6].
Take `CC(C)c1cccc2ccc(-c3ccc(-c4ccc(C(=O)O)cc4)[nH]3)nc12`: the Relative IC50 was > 1000 in [11], 5.7 in assay [5] and 579 in assay [6]. For the same molecule, the Relative EC30 in [1] came out at 97; in [3], 5770; in [7], 3. In addition, in assay [2], the ED30 worked out at 2500 nM.
On to `CC(C)c1cccc2c(-c3ccccc3)cc(-c3ccc(-c4ccc(C(=O)O)cc4)[nH]3)nc12`, for which the Relative EC30 in [10] and in assay [3] was > 3000 throughout. The IC50 in assay [8] was 6.4 nM; in [12], 31.2 nM; in assay [13], > 3000 nM; in [14], > 3000 nM. Further, in [9], the ED30 was >10000 nM. The Relative IC50 in assay [4] was found to be 432; in assay [5], 1.8; in [6], 535.
